By Kd is commonly meant the equilibrium constant for the complex coming apart. What is called stoichiometry N is a count of units in the complex or per binding partner.

Here are results for two molecules from publication PMC3579768 (Biochemistry, 2012).

Bridge positions count the residues as written; N and C are the ends. Ends that are not written are not given here. Some results are limits rather than exact numbers.

In one data set the test system is HD5ox. The settings on record: SPR, pH 7.4, 150 mM NaCl; cited from earlier work. Background: In SPR one partner is held on a chip, and binding of the other changes the refractive index at the surface.
A short description of data set [1]: Sedimentation velocity analytical ultracentrifugation. The format is physicochemical. Conditions: for sedimentation coefficient (s20,w), DCDT+ analysis: 20 °C. The gist of the method:
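An-50 Ti rotor, double-sector charcoal-epon cells, interference or absorbance optics. 400 μL peptide sample against buffer reference, prepared just before the run, pH set with 1 N HCl. Buffers: 10 mM sodium phosphate (pH 7, 6, 4, 2; NaCl 50, 150, 500 mM) and 20 mM Tris-HCl or HEPES pH 7, ± 50 mM MgCl2/CaCl2. Fitting used c(s) Lamm and g(s*) from 22–26 scans, with modelled monomer/dimer/tetramer S-values.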

Data set [2] in a line: Sedimentation equilibrium analytical ultracentrifugation. The format is physicochemical. In a few lines: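 Absorbance optics at 280 nm, 20 °C, An-50 Ti rotor. Samples were 400 μL of the oxidized peptide in 10 mM sodium phosphate, pH set with 1 N HCl: pH 8 (183, 230, 283 μM), pH 7 (165–288 μM), pH 6 (210, 330 μM), pH 4 (236, 288 μM), pH 2 (189, 238, 293 μM). Buffer viscosity, density and partial specific volume were computed for 20 °C.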

Another data set in a line: NMR relaxation. The format is physicochemical. Conditions: 90:10 H2O/D2O.
The data set “AUC” concerns the molecule itself. The data set can be described thus: AUC.

Consider “Human defensin 5 (ATCYCRTGRCATRESLSGVCEISGRLYRLCCR; disulfide 10-30, 5-20, 3-31; also: 15N or 13C,15N labelled in NMR samples) [HD5ox]”, for which, in the data set with HD5ox, the “HD5ox concentration above which evidence for higher-order oligomers was reported” value was greater than 8 µM. For the same molecule, in data set [1] (50 mM MgCl2 or CaCl2 in 20 mM Tris-HCl or HEPES buffer, pH 7.0), the “effect of Mg(II) and Ca(II) on the sedimentation coefficient” value is “negligible impact”. In addition, the “minimum frictional ratio (f/f0)” value in data set [1] (Equation 2, ssphere/s20,w, all buffers) is ~ 1.2. Further, in data set [1] (aqueous buffer at neutral pH, concentrations ≥30 μM), the “oligomeric form from comparison of experimental and calculated S-values” is “tetrameric”. Also, the “sedimentation coefficient (s20,w), DCDT+ analysis” value is 1.0 S in data set [1] (pH 2.0, 10 mM sodium phosphate buffer, 194 μM); 1.2 S in data set [1] (pH 4.0, 10 mM sodium phosphate buffer, 131 μM); 1.6 S in data set [1] (pH 6.0, 10 mM sodium phosphate buffer, 161 μM); 1.8 S in data set [1] (pH 7.0, 10 mM sodium phosphate buffer). Besides, in data set [1] (up to 500 mM NaCl, pH 7, 10 mM sodium phosphate buffer), the “effect of NaCl on the sedimentation coefficient” value is recorded as “no effect”. The “best-fit molecular weight by sedimentation equilibrium” value in data set [2] (pH 2.0, 10 mM sodium phosphate buffer, 189-293 μM, 20 °C) is given as 7,079 Da. Moreover, the “oligomeric molecular weight to which the sedimentation equilibrium fit converged” value in data set [2] (pH 4.0, 6.0 and 8.0, 10 mM sodium phosphate buffer) is reported as “tetrameric”. Besides, the “molecular weight estimated from TRACT Tc” value in the data set “NMR relaxation” (340 μM 13C,15N-HD5ox, pH 4) is listed as “ca. 6.8 kDa”. Besides, in “NMR relaxation” (340 μM 13C,15N-HD5ox, pH 4 (TFA)), the “rotational correlation time Tc, [15N,1H]-TRACT method” value was “ca. 4.1 ns”. Besides, in “NMR relaxation” (340 μM, pH 4, unbuffered), the “oligomerization state under the NMR sample conditions” value was “dimer”.

B1: Human defensin 5, oxidized form (HD5ox) (peptide, UniProt Q01523 63-94, looked up)
chain: ATCYCRTGRCATRESLSGVCEISGRLYRLCCR
modifications: disulfide 10-30, 5-20, 3-31; also: 15N or 13C,15N labelled in NMR samples
Regarding B1, in “AUC”, the Kd was less than 30 µM and the “stoichiometry N” value was determined as 4.
